Results published in ChEMBL document CHEMBL2062460, “Disubstituted thiourea derivatives and their activity on CNS: synthesis and biological evaluation” (Eur J Med Chem, 2012).
≈ marks a conversion by molar mass, not a printed value. Calls of active or inactive are those of the source. No cut-off for these calls is given here.

Experiments:
Pseudomonas aeruginosa [1] = experiment: Antibacterial activity against Pseudomonas aeruginosa ATCC 15442 at 400 ug/disc after 18 hrs by disc diffusion method; type: functional, organism-based
Procedure, shortened: (§1)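 Disc diffusion per CLSI on Mueller–Hinton II agar; 9 mm paper discs loaded from methanol or DMSO solutions to 400 µg per disc, dried; growth inhibition zone diameter read after 18 h at 35 °C.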

Staphylococcus aureus [2] = experiment: Antibacterial activity against methicillin-susceptible Staphylococcus aureus clinical isolate 338/08 after 18 hrs by twofold serial agar dilution technique; type: functional; conditions: clinical isolate 338/08, 18 h
Procedure, shortened: (§2)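 Clinical isolates came from patients in Warsaw Medical University Hospitals and were classed as methicillin-susceptible or -resistant. MIC was determined by twofold serial agar dilution on Mueller–Hinton II agar (CLSI), 3.125–400 µg/mL in agar, with compounds in methanol or DMSO. Inoculum was 10^4 CFU/mL and plates were read after 18 h at 35 °C.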

[3] = system: Staphylococcus epidermidis; experiment: Antibacterial activity against methicillin-resistant Staphylococcus epidermidis clinical isolate 318/08 after 18 hrs by twofold serial agar dilution technique; type: functional; conditions: clinical isolate 318/08, 18 h; procedure, shortened: as §2
Staphylococcus aureus [4] = experiment: Antibacterial activity against methicillin-susceptible Staphylococcus aureus clinical isolate 256/08 after 18 hrs by twofold serial agar dilution technique; type: functional; conditions: clinical isolate 256/08, 18 h; procedure, shortened: as §2
[5] = system: Human immunodeficiency virus 1; experiment: Antiviral activity against HIV1 infected in human MT4 cells assessed as virus-induced cytopathogenicity after 4 days by MTT assay; type: functional, organism-based; conditions: Human immunodeficiency virus 1, MT4, 96 h
Staphylococcus aureus [6] = experiment: Antibacterial activity against methicillin-susceptible Staphylococcus aureus clinical isolate 369/09 after 18 hrs by twofold serial agar dilution technique; type: functional; conditions: clinical isolate 369/09, 18 h; procedure, shortened: as §2
Micrococcus luteus [7] = experiment: Antibacterial activity against Micrococcus luteus ATCC 10240 after 18 hrs by twofold serial agar dilution technique; type: functional; conditions: ATCC 10240, 18 h
Staphylococcus aureus [8] = experiment: Antibacterial activity against methicillin-susceptible Staphylococcus aureus clinical isolate 367/09 after 18 hrs by twofold serial agar dilution technique; type: functional; conditions: clinical isolate 367/09, 18 h; procedure, shortened: as §2
Staphylococcus aureus [9] = experiment: Antibacterial activity against methicillin-resistant Staphylococcus aureus clinical isolate 309/08 after 18 hrs by twofold serial agar dilution technique; type: functional; conditions: clinical isolate 309/08, 18 h; procedure, shortened: as §2
Staphylococcus aureus [10] = experiment: Antibacterial activity against methicillin-resistant Staphylococcus aureus clinical isolate 306/08 after 18 hrs by twofold serial agar dilution technique; type: functional; conditions: clinical isolate 306/08, 18 h; procedure, shortened: as §2
[11] = system: Staphylococcus epidermidis; experiment: Antibacterial activity against methicillin-resistant Staphylococcus epidermidis clinical isolate 317/08 after 18 hrs by twofold serial agar dilution technique; type: functional; conditions: clinical isolate 317/08, 18 h; procedure, shortened: as §2
[12] = system: Staphylococcus epidermidis; experiment: Antibacterial activity against methicillin-resistant Staphylococcus epidermidis clinical isolate 315/08 after 18 hrs by twofold serial agar dilution technique; type: functional; conditions: clinical isolate 315/08, 18 h; procedure, shortened: as §2
Bacillus cereus [13] = experiment: Antibacterial activity against Bacillus cereus ATCC 11778 after 18 hrs by twofold serial agar dilution technique; type: functional; conditions: ATCC 11778, 18 h
Enterococcus hirae [14] = experiment: Antibacterial activity against Enterococcus hirae ATCC 10541 after 18 hrs by twofold serial agar dilution technique; type: functional; conditions: ATCC 10541, 18 h
Pseudomonas aeruginosa [15] = experiment: Antibacterial activity against Pseudomonas aeruginosa NCTC 6749 at 400 ug/disc after 18 hrs by disc diffusion method; type: functional, organism-based; procedure, shortened: as §1
[16] = system: Staphylococcus epidermidis; experiment: Antibacterial activity against methicillin-resistant Staphylococcus epidermidis clinical isolate 341/09 after 18 hrs by twofold serial agar dilution technique; type: functional; conditions: clinical isolate 341/09, 18 h; procedure, shortened: as §2
Staphylococcus aureus [17] = experiment: Antibacterial activity against methicillin-resistant Staphylococcus aureus clinical isolate 307/08 after 18 hrs by twofold serial agar dilution technique; type: functional; conditions: clinical isolate 307/08, 18 h; procedure, shortened: as §2
Staphylococcus aureus [18] = experiment: Antibacterial activity against Staphylococcus aureus NCTC 4163 after 18 hrs by twofold serial agar dilution technique; type: functional; conditions: NCTC 4163, 18 h
Procedure, shortened: (§3)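 Twofold serial agar dilution on Mueller–Hinton II agar, following CLSI guidelines. Compounds were dissolved in methanol or DMSO and tested at final agar concentrations of 3.125–400 µg/mL. Final inoculum was 10^4 CFU/mL.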

Escherichia coli = experiment: Antibacterial activity against Escherichia coli ATCC 10538 at 400 ug/disc after 18 hrs by disc diffusion method; type: functional, organism-based; procedure, shortened: as §1
Staphylococcus aureus [19] = experiment: Antibacterial activity against methicillin-resistant Staphylococcus aureus clinical isolate 277/08 after 18 hrs by twofold serial agar dilution technique; type: functional; conditions: clinical isolate 277/08, 18 h; procedure, shortened: as §2
Candida albicans = experiment: Antifungal activity against Candida albicans ATCC 90028 at 400 ug/disc after 18 hrs by disc diffusion method; type: functional, organism-based
Procedure, shortened: (§4)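 Yeasts tested by disc diffusion (CLSI) on RPMI agar with 2% glucose; 9 mm paper discs bearing 400 µg compound from methanol or DMSO solution; inhibition zone diameter read after 18 h at 35 °C.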

Staphylococcus aureus [20] = experiment: Antibacterial activity against methicillin-resistant Staphylococcus aureus clinical isolate 275/08 after 18 hrs by twofold serial agar dilution technique; type: functional; conditions: clinical isolate 275/08, 18 h; procedure, shortened: as §2
[21] = system: Bordetella bronchiseptica; experiment: Antibacterial activity against Bordetella bronchiseptica ATCC 4617 at 400 ug/disc after 18 hrs by disc diffusion method; type: functional, organism-based; procedure, shortened: as §1
Enterococcus hirae [22] = experiment: Antibacterial activity against Enterococcus hirae ATCC 10541 at 400 ug/disc after 18 hrs by disc diffusion method; type: functional; conditions: ATCC 10541, 18 h, read-out: DIZ; procedure, shortened: as §1
Candida parapsilosis = experiment: Antifungal activity against Candida parapsilosis ATCC 22019 at 400 ug/disc after 18 hrs by disc diffusion method; type: functional, organism-based; procedure, shortened: as §4
Micrococcus luteus [23] = experiment: Antibacterial activity against Micrococcus luteus ATCC 10240 at 400 ug/disc after 18 hrs by disc diffusion method; type: functional; conditions: ATCC 10240, 18 h, read-out: DIZ; procedure, shortened: as §1
Bacillus cereus [24] = experiment: Antibacterial activity against Bacillus cereus ATCC 11778 at 400 ug/disc after 18 hrs by disc diffusion method; type: functional; conditions: ATCC 11778, 18 h, read-out: DIZ; procedure, shortened: as §1
Staphylococcus aureus [25] = experiment: Antibacterial activity against methicillin-resistant Staphylococcus aureus clinical isolate 357/09 after 18 hrs by twofold serial agar dilution technique; type: functional; conditions: clinical isolate 357/09, 18 h; procedure, shortened: as §2
Staphylococcus aureus [26] = experiment: Antibacterial activity against methicillin-susceptible Staphylococcus aureus clinical isolate 372/09 after 18 hrs by twofold serial agar dilution technique; type: functional; conditions: clinical isolate 372/09, 18 h; procedure, shortened: as §2
Staphylococcus aureus [27] = experiment: Antibacterial activity against Staphylococcus aureus ATCC 25923 at 400 ug/disc after 18 hrs by disc diffusion method; type: functional; conditions: ATCC 25923, 18 h, read-out: DIZ; procedure, shortened: as §1
Staphylococcus aureus [28] = experiment: Antibacterial activity against methicillin-resistant Staphylococcus aureus clinical isolate 376/09 after 18 hrs by twofold serial agar dilution technique; type: functional; conditions: clinical isolate 376/09, 18 h; procedure, shortened: as §2
Staphylococcus aureus [29] = experiment: Antibacterial activity against Staphylococcus aureus ATCC 25923 after 18 hrs by twofold serial agar dilution technique; type: functional; conditions: ATCC 25923, 18 h; procedure, shortened: as §3
[30] = system: Staphylococcus epidermidis; experiment: Antibacterial activity against Staphylococcus epidermidis ATCC 12228 at 400 ug/disc after 18 hrs by disc diffusion method; type: functional; conditions: ATCC 12228, 18 h, read-out: DIZ; procedure, shortened: as §1
Micrococcus luteus [31] = experiment: Antibacterial activity against Micrococcus luteus ATCC 9341 after 18 hrs by twofold serial agar dilution technique; type: functional; conditions: ATCC 9341, 18 h
[32] = system: Staphylococcus epidermidis; experiment: Antibacterial activity against methicillin-resistant Staphylococcus epidermidis clinical isolate 340/09 after 18 hrs by twofold serial agar dilution technique; type: functional; conditions: clinical isolate 340/09, 18 h; procedure, shortened: as §2
[33] = system: Staphylococcus epidermidis; experiment: Antibacterial activity against methicillin-resistant Staphylococcus epidermidis clinical isolate 377/09 after 18 hrs by twofold serial agar dilution technique; type: functional; conditions: clinical isolate 377/09, 18 h; procedure, shortened: as §2

S=C(Nc1ccc(Br)cc1)Nc1nc[nH]n1
diameter of the inhibition zone (DIZ) (Pseudomonas aeruginosa [1]): inactive | MIC (Staphylococcus aureus [2]): 50 µg/mL (≈ 168 µM) | MIC [3]: 25 µg/mL (≈ 83.8 µM) | MIC (Staphylococcus aureus [4]): 25 µg/mL (≈ 83.8 µM) | EC50 [5]: > 100 µM | MIC (Staphylococcus aureus [6]): 50 µg/mL (≈ 168 µM) | MIC (Micrococcus luteus [7]): 12.5 µg/mL (≈ 41.9 µM) | MIC (Staphylococcus aureus [8]): 50 µg/mL (≈ 168 µM) | MIC (Staphylococcus aureus [9]): 50 µg/mL (≈ 168 µM) | MIC (Staphylococcus aureus [10]): 50 µg/mL (≈ 168 µM) | MIC [11]: 100 µg/mL (≈ 335 µM) | MIC [12]: 50 µg/mL (≈ 168 µM) | MIC (Bacillus cereus [13]): 12.5 µg/mL (≈ 41.9 µM) | MIC (Enterococcus hirae [14]): 400 µg/mL (≈ 1340 µM) | diameter of the inhibition zone (DIZ) (Pseudomonas aeruginosa [15]): inactive | MIC [16]: 50 µg/mL (≈ 168 µM) | MIC (Staphylococcus aureus [17]): 50 µg/mL (≈ 168 µM) | MIC (Staphylococcus aureus [18]): 50 µg/mL (≈ 168 µM) | diameter of the inhibition zone (DIZ) (Escherichia coli): inactive | MIC (Staphylococcus aureus [19]): 50 µg/mL (≈ 168 µM) | diameter of the inhibition zone (DIZ) (Candida albicans): inactive | MIC (Staphylococcus aureus [20]): 100 µg/mL (≈ 335 µM) | diameter of the inhibition zone (DIZ) [21]: inactive | zone of inhibition at 400 µg/disc (Enterococcus hirae [22]): 25 mm | diameter of the inhibition zone (DIZ) (Candida parapsilosis): inactive | zone of inhibition at 400 µg/disc (Micrococcus luteus [23]): 29 mm | zone of inhibition at 400 µg/disc (Bacillus cereus [24]): 18 mm | MIC (Staphylococcus aureus [25]): 50 µg/mL (≈ 168 µM) | MIC (Staphylococcus aureus [26]): 25 µg/mL (≈ 83.8 µM) | zone of inhibition at 400 µg/disc (Staphylococcus aureus [27]): 22 mm | MIC (Staphylococcus aureus [28]): 50 µg/mL (≈ 168 µM) | MIC (Staphylococcus aureus [29]): 50 µg/mL (≈ 168 µM) | zone of inhibition at 400 µg/disc [30]: 16 mm | MIC (Micrococcus luteus [31]): 25 µg/mL (≈ 83.8 µM) | MIC [32]: 25 µg/mL (≈ 83.8 µM) | MIC [33]: 25 µg/mL (≈ 83.8 µM)
